Measurements published in ChEMBL document CHEMBL1137710, “Synthesis and in vitro antitumor activity of new quinoxaline derivatives” (2009).

Tests used:
Type in all cases: functional
SNB-19 = assay: Growth inhibition of human SNB19 cells after 48 hrs by sulforhodamine B assay; conditions: SNB-19, 48 h; for TGI: read-out: pTGI (converted)
Summary of the method: (§1)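 Run in the NCI 60-human-tumour-cell-line panel, tested over a 5-log dose range. Dose–response curves gave three values per cell line, each as a log10 molar concentration: GI50 (50% inhibition of net cell growth), TGI (total inhibition of net growth) and LC50 (50% net cell death). The mean graph midpoint is the arithmetic mean over all lines, with insensitive lines entered at the highest concentration tested.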

MDA-MB-435 = assay: Growth inhibition of human MDA-MB-435 cells after 48 hrs by sulforhodamine B assay; conditions: MDA-MB-435, 48 h; for TGI: read-out: pTGI (converted)
Summary of the method: (§2)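 NCI 60-human-tumor-cell-line panel, with compounds tested over a 5-log dose range. Values are taken from dose-response curves as log10 molar concentrations: GI50 is 50% net growth inhibition, TGI is total growth inhibition, and LC50 is 50% net cell death.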

NCI/ADR-RES = assay: Growth inhibition of human NCI/ADR-RES cells after 48 hrs by sulforhodamine B assay; conditions: for CC50: read-out: pLC50 (the source's name) (converted); for TGI: read-out: pTGI (converted); summary of the method: as §2
SW-620 = assay: Growth inhibition of human SW620 cells after 48 hrs by sulforhodamine B assay; conditions: SW-620, 48 h; for CC50: read-out: pLC50 (the source's name) (converted); for TGI: read-out: pTGI (converted); summary of the method: as §1
NCI-H322M = assay: Growth inhibition of human NCI-H322M cells after 48 hrs by sulforhodamine B assay; conditions: for TGI: read-out: pTGI (converted); summary of the method: as §2
OVCAR-5 = assay: Growth inhibition of human OVCAR5 cells after 48 hrs by sulforhodamine B assay; conditions: OVCAR-5, 48 h; for CC50: read-out: pLC50 (the source's name) (converted); for TGI: read-out: pTGI (converted); summary of the method: as §2
HOP-62 = assay: Growth inhibition of human HOP62 cells after 48 hrs by sulforhodamine B assay; conditions: HOP-62, 48 h; for TGI: read-out: pTGI (converted); summary of the method: as §2
MDA-MB-231 = assay: Growth inhibition of human MDA-MB-231 cells after 48 hrs by sulforhodamine B assay; conditions: MDA-MB-231, 48 h; for CC50: read-out: pLC50 (the source's name) (converted); for TGI: read-out: pTGI (converted); summary of the method: as §2
NCI-H23 = assay: Growth inhibition of human NCI-H23 cells after 48 hrs by sulforhodamine B assay; conditions: NCI-H23, 48 h; for TGI: read-out: pTGI (converted); summary of the method: as §2
UACC-257 = assay: Growth inhibition of human UACC257 cells after 48 hrs by sulforhodamine B assay; conditions: UACC-257, 48 h; for CC50: read-out: pLC50 (the source's name) (converted); for TGI: read-out: pTGI (converted); summary of the method: as §1
M14 = assay: Growth inhibition of human M14 cells after 48 hrs by sulforhodamine B assay; conditions: M14, 48 h; for CC50: read-out: pLC50 (the source's name) (converted); for TGI: read-out: pTGI (converted); summary of the method: as §2
COLO 205 = assay: Growth inhibition of human COLO205 cells after 48 hrs by sulforhodamine B assay; conditions: COLO 205, 48 h; for TGI: read-out: pTGI (converted); summary of the method: as §2
OVCAR-4 = assay: Growth inhibition of human OVCAR4 cells after 48 hrs by sulforhodamine B assay; conditions: OVCAR-4, 48 h; for CC50: read-out: pLC50 (the source's name) (converted); for TGI: read-out: pTGI (converted); summary of the method: as §2
786-0 = assay: Growth inhibition of human 786-0 cells after 48 hrs by sulforhodamine B assay; conditions: 786-0, 48 h; for CC50: read-out: pLC50 (the source's name) (converted); for TGI: read-out: pTGI (converted); summary of the method: as §2
UO-31 = assay: Growth inhibition of human UO31 cells after 48 hrs by sulforhodamine B assay; conditions: UO-31, 48 h; for CC50: read-out: pLC50 (the source's name) (converted); for TGI: read-out: pTGI (converted); summary of the method: as §1
HL-60(TB) = assay: Growth inhibition of human HL-60(TB) cells after 48 hrs by sulforhodamine B assay; conditions: HL-60, 48 h; for TGI: read-out: pTGI (converted)
Summary of the method: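 Tested only on compounds active in a three-line prescreen, in the NCI 60-human-tumour-cell-line panel over a 5-log dose range. Values come from dose–response curves as log10 molar GI50, the concentration inhibiting 50% net cell growth. Log10 TGI (total growth inhibition) and log10 LC50 (50% net cell death) were derived too. Mean graph midpoints include insensitive lines at the highest concentration tested.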

[1] = Growth inhibition of human […] cells after 48 hrs by sulforhodamine B assay; conditions: for TGI: read-out: pTGI (converted); summary of the method: as §2
SK-OV-3 = assay: Growth inhibition of human SKOV3 cells after 48 hrs by sulforhodamine B assay; conditions: SK-OV-3, 48 h; for CC50: read-out: pLC50 (the source's name) (converted); for TGI: read-out: pTGI (converted); summary of the method: as §2
CAKI-1 = assay: Growth inhibition of human Caki1 cells after 48 hrs by sulforhodamine B assay; conditions: CAKI-1, 48 h; for CC50: read-out: pLC50 (the source's name) (converted); for TGI: read-out: pTGI (converted); summary of the method: as §2
U-251 = assay: Growth inhibition of human U251 cells after 48 hrs by sulforhodamine B assay; conditions: U-251, 48 h; for TGI: read-out: pTGI (converted); summary of the method: as §1
NCI-H522 = assay: Growth inhibition of human NCI-H522 cells after 48 hrs by sulforhodamine B assay; conditions: NCI-H522, 48 h; for TGI: read-out: pTGI (converted); summary of the method: as §2
OVCAR-8 = assay: Growth inhibition of human OVCAR8 cells after 48 hrs by sulforhodamine B assay; conditions: OVCAR-8, 48 h; for CC50: read-out: pLC50 (the source's name) (converted); for TGI: read-out: pTGI (converted); summary of the method: as §2
OVCAR-3 = assay: Growth inhibition of human OVCAR-3 cells after 48 hrs by sulforhodamine B assay; conditions: OVCAR-3, 48 h; for CC50: read-out: pLC50 (the source's name) (converted); for TGI: read-out: pTGI (converted); summary of the method: as §2
A549 = assay: Growth inhibition of human A549 cells after 48 hrs by sulforhodamine B assay; conditions: A549, 48 h; for TGI: read-out: pTGI (converted); summary of the method: as §2
K562 = assay: Growth inhibition of human K562 cells after 48 hrs by sulforhodamine B assay; conditions: K562, 48 h; for TGI: read-out: pTGI (converted); summary of the method: as §2
TK-10 = assay: Growth inhibition of human TK10 cells after 48 hrs by sulforhodamine B assay; conditions: TK-10, 48 h; for CC50: read-out: pLC50 (the source's name) (converted); for TGI: read-out: pTGI (converted); summary of the method: as §1
HCT-116 = assay: Growth inhibition of human HCT116 cells after 48 hrs by sulforhodamine B assay; conditions: HCT-116, 48 h; for TGI: read-out: pTGI (converted); summary of the method: as §2
SF-295 = assay: Growth inhibition of human SF295 cells after 48 hrs by sulforhodamine B assay; conditions: SF-295, 48 h; for TGI: read-out: pTGI (converted); summary of the method: as §2

## COc1ccc(CNc2nc3cc(N)cc(N)c3nc2-c2ccccc2)cc1
SNB-19
  GI50: 41.7 µM
  LC50: > 100 µM
  TGI: > 100 µM
MDA-MB-435
  GI50: 10 µM
  TGI: 21.9 µM
MDA-MB-435; read-out: pLC50 (the source's name) (converted)
  CC50: 46.8 µM
NCI/ADR-RES
  GI50: 22.9 µM
  CC50: > 100 µM
  TGI: 83.2 µM
SW-620
  GI50: 12.9 µM
  CC50: 70.8 µM
  TGI: 30.2 µM
NCI-H322M
  GI50: 22.9 µM
  LC50: > 100 µM
  TGI: 52.5 µM
OVCAR-5
  GI50: 20.9 µM
  CC50: > 100 µM
  TGI: 45.7 µM
HOP-62
  GI50: 17.4 µM
  LC50: 69.2 µM
  TGI: 34.7 µM
MDA-MB-231
  GI50: 2.88 µM
  CC50: 64.6 µM
  TGI: 13.8 µM
NCI-H23
  GI50: 17 µM
  LC50 (50% net cell kill concentration): 70.8 µM
  TGI: 34.7 µM
UACC-257
  GI50: 16.2 µM
  CC50: 56.2 µM
  TGI: 30.2 µM
M14
  GI50: 18.2 µM
  CC50: 57.5 µM
  TGI: 32.4 µM
COLO 205
  GI50: 15.5 µM
  LC50 (50% net cell kill): 74.1 µM
  TGI: 33.9 µM
OVCAR-4
  GI50: 8.13 µM
  CC50: 47.9 µM
  TGI: 21.4 µM
786-0
  GI50: 15.1 µM
  CC50: > 100 µM
  TGI: 41.7 µM
UO-31
  GI50: 11.5 µM
  CC50: 72.4 µM
  TGI: 28.8 µM
HL-60(TB)
  GI50: 13.5 µM
  LC50: > 100 µM
  TGI: 51.3 µM
[1]
  GI50: 4.17 µM
  LC50: > 100 µM
  TGI: 15.8 µM
SK-OV-3
  CC50: > 100 µM
  TGI: 57.5 µM
CAKI-1
  GI50: 16.2 µM
  CC50: 79.4 µM
  TGI: 36.3 µM
U-251
  GI50: 13.5 µM
  LC50 (50% net cell kill): 51.3 µM
  TGI: 26.3 µM
NCI-H522
  GI50: 10 µM
  LC50: 47.9 µM
  TGI: 21.9 µM
OVCAR-8
  GI50: 14.8 µM
  CC50: > 100 µM
  TGI: 39.8 µM
OVCAR-3
  GI50: 2.24 µM
  CC50: 38.9 µM
  TGI: 7.76 µM
A549
  GI50: 21.4 µM
  LC50: > 100 µM
  TGI: 60.3 µM
K562
  GI50: 25.1 µM
  LC50: > 100 µM
  TGI: 97.7 µM
TK-10
  GI50: 28.2 µM
  CC50: > 100 µM
  TGI: 57.5 µM
HCT-116
  GI50: 14.5 µM
  LC50 (concentration causing 50% net cell death): 52.5 µM
  TGI: 27.5 µM
SF-295
  GI50: 17.8 µM
  LC50 (50% net cell kill): 58.9 µM
  TGI: 32.4 µM

## COc1cc(CNc2nc3cc(N)cc(N)c3nc2-c2ccccc2)cc(OC)c1
SNB-19
  GI50: 23.4 µM
  LC50: > 100 µM
  TGI: > 100 µM
MDA-MB-435
  GI50: 2.14 µM
  TGI: 4.27 µM
NCI/ADR-RES
  GI50: 5.5 µM
  CC50: > 100 µM
  TGI: 33.1 µM
SW-620
  GI50: 4.47 µM
  CC50: > 100 µM
  TGI: > 100 µM
NCI-H322M
  GI50: 44.7 µM
  LC50: > 100 µM
  TGI: > 100 µM
OVCAR-5
  GI50: 5.89 µM
  CC50: > 100 µM
  TGI: 29.5 µM
HOP-62
  GI50: 13.5 µM
  LC50: 72.4 µM
  TGI: 31.6 µM
MDA-MB-231
  GI50: 2.09 µM
  CC50: > 100 µM
  TGI: 6.03 µM
NCI-H23
  GI50: 16.2 µM
  LC50 (50% net cell kill concentration): > 100 µM
  TGI: > 100 µM
UACC-257
  GI50: 25.7 µM
  CC50: > 100 µM
  TGI: > 100 µM
M14
  GI50: 10 µM
  CC50: > 100 µM
  TGI: 49 µM
COLO 205
  GI50: 2.4 µM
  LC50 (50% net cell kill): > 100 µM
  TGI: 6.03 µM
OVCAR-4
  GI50: 0.0141 µM
  CC50: 3.24 µM
  TGI: 0.977 µM
786-0
  GI50: 12.6 µM
  CC50: > 100 µM
  TGI: 44.7 µM
UO-31
  GI50: 4.07 µM
  CC50: > 100 µM
  TGI: > 100 µM
HL-60(TB)
  GI50: 3.8 µM
  LC50: > 100 µM
  TGI: > 100 µM
[1]
  GI50: 2.19 µM
  LC50: > 100 µM
  TGI: 6.17 µM
SK-OV-3
  GI50: 15.1 µM
  CC50: > 100 µM
  TGI: 53.7 µM
CAKI-1
  GI50: 15.8 µM
  CC50: > 100 µM
  TGI: > 100 µM
U-251
  GI50: 5.13 µM
  LC50 (50% net cell kill): > 100 µM
  TGI: > 100 µM
NCI-H522
  GI50: 2.88 µM
  LC50: > 100 µM
  TGI: 22.9 µM
OVCAR-8
  GI50: 2.82 µM
  CC50: > 100 µM
  TGI: 8.13 µM
OVCAR-3
  GI50: 1.86 µM
  CC50: > 100 µM
  TGI: 4.57 µM
A549
  GI50: 33.1 µM
  LC50: > 100 µM
  TGI: > 100 µM
K562
  GI50: 3.63 µM
  LC50: > 100 µM
  TGI: 9.33 µM
TK-10
  GI50: 24.5 µM
  CC50: > 100 µM
  TGI: 63.1 µM
HCT-116
  GI50: 3.09 µM
  LC50 (concentration causing 50% net cell death): 72.4 µM
  TGI: 11.2 µM
SF-295
  GI50: 14.1 µM
  LC50 (50% net cell kill): 87.1 µM
  TGI: 35.5 µM
